In assay [1] the target is T1, Neutral cholesterol ester hydrolase 1 (Homo sapiens, UniProt Q6PIU2).
T1 sequence (Q6PIU2 whole entry): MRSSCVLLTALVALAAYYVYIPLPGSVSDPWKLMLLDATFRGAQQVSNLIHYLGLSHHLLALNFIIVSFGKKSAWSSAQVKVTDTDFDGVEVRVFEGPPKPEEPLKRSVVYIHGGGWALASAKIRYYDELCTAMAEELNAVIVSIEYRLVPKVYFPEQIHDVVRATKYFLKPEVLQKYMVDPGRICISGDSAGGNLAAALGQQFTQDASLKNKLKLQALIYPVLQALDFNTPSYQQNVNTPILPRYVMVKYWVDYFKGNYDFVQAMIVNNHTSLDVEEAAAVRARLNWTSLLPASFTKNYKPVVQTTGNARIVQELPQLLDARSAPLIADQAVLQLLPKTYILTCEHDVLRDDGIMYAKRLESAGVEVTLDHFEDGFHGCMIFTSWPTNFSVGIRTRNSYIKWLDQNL
Description: Inhibition of KIAA1363.

Assay [2] deals with T2, Liver carboxylesterase 1 (Homo sapiens, UniProt P23141).
T2 sequence (P23141 whole entry): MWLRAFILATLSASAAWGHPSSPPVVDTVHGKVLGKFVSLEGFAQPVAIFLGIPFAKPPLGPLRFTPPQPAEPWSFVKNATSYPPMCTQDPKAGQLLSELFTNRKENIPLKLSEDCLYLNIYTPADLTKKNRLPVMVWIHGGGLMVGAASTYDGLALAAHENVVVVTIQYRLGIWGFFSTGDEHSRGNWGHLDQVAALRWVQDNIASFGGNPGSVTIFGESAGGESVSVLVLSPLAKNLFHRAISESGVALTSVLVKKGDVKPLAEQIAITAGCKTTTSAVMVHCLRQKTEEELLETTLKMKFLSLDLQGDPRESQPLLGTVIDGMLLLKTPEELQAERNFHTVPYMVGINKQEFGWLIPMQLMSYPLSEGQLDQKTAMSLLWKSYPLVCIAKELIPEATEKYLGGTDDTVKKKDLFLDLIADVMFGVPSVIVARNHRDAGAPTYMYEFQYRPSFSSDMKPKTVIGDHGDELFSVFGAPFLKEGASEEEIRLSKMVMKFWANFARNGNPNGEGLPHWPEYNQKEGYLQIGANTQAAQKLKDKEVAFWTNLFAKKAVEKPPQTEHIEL

Assay [3] has as its target T3, Fatty-acid amide hydrolase 1 (Homo sapiens, UniProt O00519).
T3 sequence (O00519 whole entry): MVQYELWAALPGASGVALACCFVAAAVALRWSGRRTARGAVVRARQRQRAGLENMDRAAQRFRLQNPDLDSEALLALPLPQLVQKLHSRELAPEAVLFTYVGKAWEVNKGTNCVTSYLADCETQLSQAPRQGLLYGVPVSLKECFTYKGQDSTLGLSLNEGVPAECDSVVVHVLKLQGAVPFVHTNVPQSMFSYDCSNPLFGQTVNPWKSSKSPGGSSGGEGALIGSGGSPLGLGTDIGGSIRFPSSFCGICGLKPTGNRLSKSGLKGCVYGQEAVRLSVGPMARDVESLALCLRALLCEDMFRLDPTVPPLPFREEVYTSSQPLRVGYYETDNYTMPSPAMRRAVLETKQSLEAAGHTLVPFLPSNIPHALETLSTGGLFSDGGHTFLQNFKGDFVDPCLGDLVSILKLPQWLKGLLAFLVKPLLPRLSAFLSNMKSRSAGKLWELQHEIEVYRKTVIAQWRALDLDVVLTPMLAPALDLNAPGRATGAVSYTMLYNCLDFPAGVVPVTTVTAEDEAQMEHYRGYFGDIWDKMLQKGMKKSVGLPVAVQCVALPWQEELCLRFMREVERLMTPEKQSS
Description: Inhibition of human recombinant FAAH expressed COS7 cells. The assay is classed as cell-based, COS-7. A digest of the protocol:
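Enzyme source was solubilized membrane lysate of COS-7 cells transiently transfected with full-length human FAAH cDNA. Substrate 10 µM 14C-oleamide in pH 9.0 Tris/EDTA/glycerol/Triton X-100/Hepes buffer at room temperature, with three inhibitor concentrations. Reactions quenched in 0.1 N HCl at three time points, then EtOAc extraction and TLC of oleamide versus oleic acid. Ki from Dixon plot.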

A short description of assay [4]: Selectivity for rat recombinant FAAH over TGH.
The nature of assay [5]: Selectivity for rat recombinant FAAH over KIAA1363.
The target of assay [6] is T4, Fatty-acid amide hydrolase 1 (Rattus norvegicus, UniProt P97612).
T4 sequence (P97612 whole entry): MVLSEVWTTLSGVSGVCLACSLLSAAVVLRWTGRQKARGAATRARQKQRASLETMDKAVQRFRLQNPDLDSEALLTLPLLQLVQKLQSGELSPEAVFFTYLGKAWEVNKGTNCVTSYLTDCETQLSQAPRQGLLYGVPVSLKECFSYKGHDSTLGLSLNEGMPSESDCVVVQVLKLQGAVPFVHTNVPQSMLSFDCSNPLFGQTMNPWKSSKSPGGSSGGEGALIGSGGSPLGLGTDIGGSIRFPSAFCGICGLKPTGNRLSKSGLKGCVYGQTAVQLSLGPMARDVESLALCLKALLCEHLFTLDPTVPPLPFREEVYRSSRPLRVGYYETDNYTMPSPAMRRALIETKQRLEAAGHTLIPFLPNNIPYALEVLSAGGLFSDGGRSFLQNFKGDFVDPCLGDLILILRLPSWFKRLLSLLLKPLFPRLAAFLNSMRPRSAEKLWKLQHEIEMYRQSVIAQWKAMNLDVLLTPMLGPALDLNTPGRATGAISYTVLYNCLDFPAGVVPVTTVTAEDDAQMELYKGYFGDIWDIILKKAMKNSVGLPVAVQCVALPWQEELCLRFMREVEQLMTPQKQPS
Description: Inhibition of rat recombinant FAAH expressed in Escherichia coli.

The nature of assay [7]: Selectivity for TGH over rat recombinant FAAH.
The target in assay [8] is T3, Fatty-acid amide hydrolase 1.

pIC50, pKi: −log10 of the molar value.

One may read the pIC50 as the IC50 on a negative log10 scale, so that one unit is a factor of ten. In general, pKi refers to the Ki on a negative log10 scale, so that one unit is a factor of ten. Regarding `N#Cc1cnc(C(=O)CCc2ccc(COc3ccccc3)cc2)o1`, the pIC50 in assay [1] is 4.72; in assay [2] it was 7.00; in assay [6], 8.70. Besides, the negative logarithm of the Ki (pKi) was 9.29 in assay [3] and 9.30 in assay [6]. The Ratio IC50 in assay [4] turned out to be 50; in assay [5], 9500. Besides, in assay [5], the Selectivity ratio is over 1000.
As for `N#Cc1cnc(C(=O)CCc2ccc(Oc3ccccc3)cc2)o1`, the pIC50 in assay [1] was 4.70; in assay [2] it was 7.80; in assay [6] it was 8.30. Also, the pKi in assay [3] is 9.07; in assay [6], 9.10. Also, the figures for the Ratio IC50 in assay [4] and in assay [5] were 3 and 4000, respectively. In assay [5], the Selectivity ratio was over 1000.
`O=C(CCc1ccc(Oc2ccccc2)cc1)c1ncco1`: the pIC50 in assay [1] was under 4.00; in assay [2], 7.52; in assay [6] it was 6.30. Moreover, in assay [7], the Selectivity ratio amounted to 1. The Ratio IC50 in assay [4] is 0.06; in assay [5], over 200. Besides, the pKi in assay [6] is 7.11.
Turning to `O=C(CCc1ccc(COc2ccccc2)cc1)c1ncc(C(F)(F)F)o1`, the pKi in assay [3] was 9.17; in assay [6], 9.10.
For the compound `CCCCCCCC/C=C\CCCCCCCC(=O)c1ncco1`, in assay [8], the pKi is 7.00.
Turning to `O=C(O)c1cccc(-c2cnc(C(=O)CCc3ccc(Oc4ccccc4)cc3)o2)n1`, the results for the negative logarithm of the IC50 (pIC50) in assay [1], in assay [2] and in assay [6] were under 4.00, under 4.00 and 7.70, respectively. Also, the Ratio IC50 in assay [4] and in assay [5] was over 5000 in each case.
For `N#Cc1cnc(C(=O)CCc2ccc(-c3ccccc3)cc2)o1`, the values for the negative logarithm of the IC50 (pIC50) in assay [1], in assay [2] and in assay [6] were 4.19, 7.59 and 9.00, respectively. Moreover, the Ratio IC50 came out at 26 in assay [4] and 64000 in assay [5]. The Selectivity ratio in assay [5] was over 1000.
On to `O=C(CCc1ccc(COc2ccccc2)cc1)c1ncco1`, for which the values for the pIC50 in assay [1], in assay [2] and in assay [6] were under 4.00, 6.57 and 6.57, respectively. For the same compound, the Selectivity ratio in assay [7] amounted to 1. Further, the Ratio IC50 was 1 in assay [4] and over 370 in assay [5]. The pKi in assay [6] is 7.60.
Take `O=C(CCc1ccc(-c2ccccc2)cc1)c1ncco1`: the results for the pIC50 in assay [1], in assay [2] and in assay [6] were under 4.00, 8.35 and 6.74, respectively. Moreover, the Selectivity ratio in assay [7] was found to be 1. Also, the Ratio IC50 is 0.025 in assay [4] and over 550 in assay [5]. In assay [6], the pKi was 7.80.
Regarding `O=C(CCc1ccc(Oc2ccccc2)cc1)c1ncc(C(F)(F)F)o1`, the negative logarithm of the Ki (pKi) was 9.00 in assay [3] and 8.70 in assay [6].
As for `O=C(CCc1ccc(COc2ccccc2)cc1)c1ncc(-c2cccc(-c3nnn[nH]3)n2)o1`, the pIC50 in assay [1] was under 4.00; in assay [2] it was 4.05; in assay [6], 6.74. Moreover, the Ratio IC50 in assay [4] was 500; in assay [5] it was over 550.

The values above are taken from ChEMBL document CHEMBL1142267, “Optimization of alpha-ketooxazole inhibitors of fatty acid amide hydrolase” (J Med Chem, 2008).
